Measured values taken from ChEMBL document CHEMBL5724801, “EUbOPEN Chemogenomics Library - Multiplex” (2024).
“And” between values parts separate entries of the source, which are not always exact repeats. Equal entries are not always repeated.

Tested on: HEK-293T
Test: Multiplex assay against HEK293T
Format: toxicity, cell-based
Settings: human
Procedure, shortened: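 Per cents of healthy-nucleus cells form the tubulin, mitochondrial-mass and membrane-permeability phenotype values. Live cells were stained at seeding with Hoechst33342, BioTracker Green Microtubule Cytoskeleton Dye, MitoTracker Red and Annexin V Alexa Fluor 680. After compound addition they were imaged on a CQ1 microscope at 37°C and 5% CO2, and CellPathfinder machine-learning gating split them into Hoechst high-intensity objects or normal cells, normal cells into healthy, pyknosed or fragmented nuclei, and pyknosed cells into mitotic or apoptotic.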

[1] = 12 h, 1 µM, compound concentration 1 uM
[2] = 12 h, 10 µM, compound concentration 10 uM
[3] = 24 h, 1 µM, compound concentration 1 uM
[4] = 24 h, 10 µM, compound concentration 10 uM
[5] = 48 h, 1 µM, compound concentration 1 uM
[6] = 48 h, 10 µM, compound concentration 10 uM

CN1C[C@H](C(=O)N[C@]2(C)O[C@@]3(O)[C@@H]4CCCN4C(=O)[C@H](Cc4ccccc4)N3C2=O)C[C@@H]2c3cccc4[nH]cc(c34)C[C@H]21.CS(=O)(=O)O [DIHYDROERGOTAMINE MESYLATE]
Population Apoptotic (%) [1]: 38% and 46% | Population Fragmented Nuclei (%) [1]: 6% and 3% | Population Healthy Nuclei (%) [1]: 84% and 81% | Population Hoechst High Intensity Objects (%) [1]: 5% | Population Membrane Permeable-Phenotype (%) [1]: 0% | Population Mitochondria Different-Phenotype (%) [1]: 41% and 65% | Population Mitotic Cells (%) [1]: 61% and 53% | Population Normal (%) [1]: 94% | Population Pyknosed Nuclei (%) [1]: 8% and 14% | Population Tubulin-Different-Phenotype (%) [1]: 26% and 17% | Total Cell Count [1]: 418 and 285 | Population Apoptotic (%) [2]: 31% and 53% | Population Fragmented Nuclei (%) [2]: 7% and 5% | Population Healthy Nuclei (%) [2]: 76% and 80% | Population Hoechst High Intensity Objects (%) [2]: 9% and 11% | Population Membrane Permeable-Phenotype (%) [2]: 0% | Population Mitochondria Different-Phenotype (%) [2]: 48% and 61% | Population Mitotic Cells (%) [2]: 68% and 46% | Population Normal (%) [2]: 90% and 88% | Population Pyknosed Nuclei (%) [2]: 15% and 13% | Population Tubulin-Different-Phenotype (%) [2]: 29% and 23% | Total Cell Count [2]: 403 and 435 | Population Apoptotic (%) [3]: 28% and 51% | Population Fragmented Nuclei (%) [3]: 9% and 7% | Population Healthy Nuclei (%) [3]: 80% and 84% | Population Hoechst High Intensity Objects (%) [3]: 4% and 3% | Population Membrane Permeable-Phenotype (%) [3]: 0% | Population Mitochondria Different-Phenotype (%) [3]: 28% and 41% | Population Mitotic Cells (%) [3]: 71% and 48% | Population Normal (%) [3]: 95% and 96% | Population Pyknosed Nuclei (%) [3]: 9% and 8% | Population Tubulin-Different-Phenotype (%) [3]: 20% and 12% | Total Cell Count [3]: 621 and 341 | Population Apoptotic (%) [4]: 27% and 32% | Population Fragmented Nuclei (%) [4]: 10% and 9% | Population Healthy Nuclei (%) [4]: 76% and 84% | Population Hoechst High Intensity Objects (%) [4]: 5% and 6% | Population Membrane Permeable-Phenotype (%) [4]: 0% | Population Mitochondria Different-Phenotype (%) [4]: 33% and 39% | Population Mitotic Cells (%) [4]: 72% and 67% | Population Normal (%) [4]: 94% and 93% | Population Pyknosed Nuclei (%) [4]: 13% and 6% | Population Tubulin-Different-Phenotype (%) [4]: 26% and 16% | Total Cell Count [4]: 480 and 567 | Population Apoptotic (%) [5]: 29% and 28% | Population Fragmented Nuclei (%) [5]: 14% and 12% | Population Healthy Nuclei (%) [5]: 78% and 82% | Population Hoechst High Intensity Objects (%) [5]: 2% | Population Membrane Permeable-Phenotype (%) [5]: 1% and 0% | Population Mitochondria Different-Phenotype (%) [5]: 17% and 23% | Population Mitotic Cells (%) [5]: 70% and 71% | Population Normal (%) [5]: 97% | Population Pyknosed Nuclei (%) [5]: 6% and 5% | Population Tubulin-Different-Phenotype (%) [5]: 11% and 9% | Total Cell Count [5]: 1011 and 524 | Population Apoptotic (%) [6]: 22% and 31% | Population Fragmented Nuclei (%) [6]: 15% | Population Healthy Nuclei (%) [6]: 76% and 77% | Population Hoechst High Intensity Objects (%) [6]: 2% and 1% | Population Membrane Permeable-Phenotype (%) [6]: 0% | Population Mitochondria Different-Phenotype (%) [6]: 20% and 21% | Population Mitotic Cells (%) [6]: 77% and 68% | Population Normal (%) [6]: 97% and 98% | Population Pyknosed Nuclei (%) [6]: 7% and 6% | Population Tubulin-Different-Phenotype (%) [6]: 12% and 11% | Total Cell Count [6]: 778 and 793

Cc1cc(C)c(NC(=O)C2CC3CCC2C3)c(C)c1 (stereo unspecified)
Population Apoptotic (%) [1]: 10.42% and 11.4% | Population Fragmented Nuclei (%) [1]: 4.2% and 7.23% | Population Healthy Nuclei (%) [1]: 55.46% and 24.1% | Population Hoechst High Intensity Objects (%) [1]: 0.83% and 0% | Population Membrane Permeable-Phenotype (%) [1]: 0.51% and 2.5% | Population Mitochondria Different-Phenotype (%) [1]: 38.89% and 22.5% | Population Mitotic Cells (%) [1]: 89.58% and 88.6% | Population Normal (%) [1]: 99.17% and 100% | Population Pyknosed Nuclei (%) [1]: 40.34% and 68.67% | Total Cell Count [1]: 360 and 166 | Population Apoptotic (%) [2]: 15.2% | Population Fragmented Nuclei (%) [2]: 3.72% and 4.14% | Population Healthy Nuclei (%) [2]: 44.63% and 21.89% | Population Hoechst High Intensity Objects (%) [2]: 0.82% and 0% | Population Membrane Permeable-Phenotype (%) [2]: 0.93% and 2.7% | Population Mitochondria Different-Phenotype (%) [2]: 32.41% and 16.22% | Population Mitotic Cells (%) [2]: 84.8% | Population Normal (%) [2]: 99.18% and 100% | Population Pyknosed Nuclei (%) [2]: 51.65% and 73.96% | Total Cell Count [2]: 244 and 169 | Population Apoptotic (%) [3]: 14.08% and 10% | Population Fragmented Nuclei (%) [3]: 1.7% and 6.43% | Population Healthy Nuclei (%) [3]: 74.19% and 29.24% | Population Hoechst High Intensity Objects (%) [3]: 0% | Population Membrane Permeable-Phenotype (%) [3]: 1.6% and 0% | Population Mitotic Cells (%) [3]: 85.92% and 90% | Population Normal (%) [3]: 100% | Population Pyknosed Nuclei (%) [3]: 24.11% and 64.33% | Population Tubulin-Different-Phenotype (%) [3]: 17.39% and 0% | Population Apoptotic (%) [4]: 17.76% and 15.52% | Population Fragmented Nuclei (%) [4]: 1.69% and 2.58% | Population Healthy Nuclei (%) [4]: 72.53% and 37.63% | Population Hoechst High Intensity Objects (%) [4]: 0% | Population Membrane Permeable-Phenotype (%) [4]: 0.33% and 1.37% | Population Mitochondria Different-Phenotype (%) [4]: 17.61% and 20.55% | Population Mitotic Cells (%) [4]: 82.24% and 84.48% | Population Normal (%) [4]: 100% | Population Pyknosed Nuclei (%) [4]: 25.78% and 59.79% | Population Tubulin-Different-Phenotype (%) [4]: 14.95% and 10.96% | Total Cell Count [4]: 415 and 194 | Population Apoptotic (%) [5]: 8.16% and 13.89% | Population Fragmented Nuclei (%) [5]: 2.91% and 1.03% | Population Healthy Nuclei (%) [5]: 86.66% and 62.05% | Population Hoechst High Intensity Objects (%) [5]: 0% and 1.52% | Population Membrane Permeable-Phenotype (%) [5]: 4.67% and 2.48% | Population Mitochondria Different-Phenotype (%) [5]: 12.37% and 24.79% | Population Mitotic Cells (%) [5]: 91.84% and 86.11% | Population Normal (%) [5]: 100% and 98.48% | Population Apoptotic (%) [6]: 9.24% and 23.08% | Population Fragmented Nuclei (%) [6]: 2.94% and 2.43% | Population Healthy Nuclei (%) [6]: 84.08% and 71.26% | Population Hoechst High Intensity Objects (%) [6]: 0% | Population Membrane Permeable-Phenotype (%) [6]: 4.15% and 3.98% | Population Mitochondria Different-Phenotype (%) [6]: 20.62% and 28.98% | Population Mitotic Cells (%) [6]: 90.76% and 76.92% | Population Normal (%) [6]: 100% | Population Pyknosed Nuclei (%) [6]: 12.98% and 26.32%

C=CC(=O)Nc1cc(Nc2nccc(-n3cc(CN(C)C)c(-c4ccccc4)n3)n2)c(OC)cc1N1CCOCC1 [LAZERTINIB]
Population Apoptotic (%) [1]: 14.72% and 15.96% | Population Fragmented Nuclei (%) [1]: 1.35% and 8.26% | Population Hoechst High Intensity Objects (%) [1]: 0.67% and 0% | Population Membrane Permeable-Phenotype (%) [1]: 0.77% and 5.88% | Population Mitochondria Different-Phenotype (%) [1]: 33.85% and 11.76% | Population Mitotic Cells (%) [1]: 85.28% and 84.04% | Population Normal (%) [1]: 99.33% and 100% | Population Pyknosed Nuclei (%) [1]: 54.88% and 77.69% | Population Tubulin-Different-Phenotype (%) [1]: 31.54% and 82.35% | Total Cell Count [1]: 299 and 121 | Population Apoptotic (%) [2]: 22.22% and 29.59% | Population Fragmented Nuclei (%) [2]: 3.83% and 10% | Population Healthy Nuclei (%) [2]: 22.97% and 8.33% | Population Hoechst High Intensity Objects (%) [2]: 0.48% and 0% | Population Membrane Permeable-Phenotype (%) [2]: 0% | Population Mitochondria Different-Phenotype (%) [2]: 47.92% and 60% | Population Mitotic Cells (%) [2]: 77.78% and 70.41% | Population Normal (%) [2]: 99.52% and 100% | Population Pyknosed Nuclei (%) [2]: 73.21% and 81.67% | Population Tubulin-Different-Phenotype (%) [2]: 75% and 80% | Total Cell Count [2]: 210 and 120 | Population Apoptotic (%) [3]: 15.83% and 31.58% | Population Fragmented Nuclei (%) [3]: 1.82% and 4.92% | Population Hoechst High Intensity Objects (%) [3]: 0.45% and 0% | Population Membrane Permeable-Phenotype (%) [3]: 3.41% and 4.76% | Population Mitochondria Different-Phenotype (%) [3]: 36.18% and 52.38% | Population Mitotic Cells (%) [3]: 84.17% and 68.42% | Population Normal (%) [3]: 99.55% and 100% | Population Pyknosed Nuclei (%) [3]: 31.59% and 77.87% | Population Tubulin-Different-Phenotype (%) [3]: 50.85% and 47.62% | Population Apoptotic (%) [4]: 46.43% and 51.06% | Population Fragmented Nuclei (%) [4]: 3.95% and 6.25% | Population Healthy Nuclei (%) [4]: 22.37% and 9.82% | Population Hoechst High Intensity Objects (%) [4]: 1.3% and 0% | Population Membrane Permeable-Phenotype (%) [4]: 1.96% and 0% | Population Mitotic Cells (%) [4]: 53.57% and 48.94% | Population Normal (%) [4]: 98.7% and 100% | Population Pyknosed Nuclei (%) [4]: 73.68% and 83.93% | Population Tubulin-Different-Phenotype (%) [4]: 100% and 54.55% | Total Cell Count [4]: 231 and 112 | Population Apoptotic (%) [5]: 12.5% and 24.32% | Population Fragmented Nuclei (%) [5]: 3.16% and 5.04% | Population Healthy Nuclei (%) [5]: 82.41% and 41.73% | Population Hoechst High Intensity Objects (%) [5]: 0.11% and 1.42% | Population Membrane Permeable-Phenotype (%) [5]: 7.11% and 0% | Population Mitochondria Different-Phenotype (%) [5]: 43.78% and 63.79% | Population Mitotic Cells (%) [5]: 87.5% and 75.68% | Population Normal (%) [5]: 99.89% and 98.58% | Population Apoptotic (%) [6]: 50% and 19.23% | Population Fragmented Nuclei (%) [6]: 1.89% and 5.38% | Population Healthy Nuclei (%) [6]: 64.67% and 34.62% | Population Hoechst High Intensity Objects (%) [6]: 0% | Population Membrane Permeable-Phenotype (%) [6]: 9.27% and 0% | Population Mitochondria Different-Phenotype (%) [6]: 73.66% and 40% | Population Mitotic Cells (%) [6]: 50% and 80.77% | Population Normal (%) [6]: 100% | Population Pyknosed Nuclei (%) [6]: 33.44% and 60% | Total Cell Count [6]: 317 and 130
